# Experimental data: ChEMBL document CHEMBL1165999, “Cytotoxic ent-kaurane diterpenoids from Isodon rubescens var. lushiensis” (J Nat Prod, 2010)
# Experiments:
# [1] = test system: PANC-1; experiment: Growth inhibition of human PANC1 cells after 48 hrs by MTT assay; conditions: PANC-1, 48 h
# [2] = test system: HL-60; experiment: Cytotoxicity against human HL60 cells after 48 hrs by MTT assay; format: functional, cell-based; conditions: HL-60, 48 h
# How it was run: (§1)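 Cells grown in RPMI-1640 or DMEM with 10% FBS at 37 °C, 5% CO2, seeded at 1 × 10^5 cells/mL. Adherent lines were left 12 h to attach; suspension cells were added just before dosing. Various concentrations were tested in triplicate for 48 h, with cisplatin and paclitaxel controls. MTT (100 µg) was then added for 4 h, cells lysed in 20% SDS-50% DMF, and OD read at 595 nm. IC50 was calculated by the Reed-Muench method.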
# [3] = test system: SMMC-7721; experiment: Cytotoxicity against human SMMC7721 cells after 48 hrs by MTT assay; format: functional, cell-based; conditions: SMMC-7721, 48 h
# How it was run: as §1
# [4] = test system: SK-BR-3; experiment: Cytotoxicity against human SK-BR-3 cells after 48 hrs by MTT assay; format: functional, cell-based; conditions: SK-BR-3, 48 h
# How it was run: as §1
# [5] = test system: A549; experiment: Cytotoxicity against human A549 cells after 48 hrs by MTT assay; format: functional, cell-based; conditions: A549, 48 h
# How it was run: as §1
IC50 [1] [µM],SMILES,IC50 [2] [µM],IC50 [3] [µM],IC50 [4] [µM],IC50 [5] [µM]
4.5,C=C1C(=O)[C@@]23[C@H](O)C[C@@H]4C(C)(C)CCC[C@@]4(C)[C@@H]2[C@@H](O)C[C@@H]1[C@H]3O [PHYLLOSTACHYSIN F],0.85,5.5,3.3,3.3
> 10,C=C1C(=O)[C@@]23[C@@H]4C[C@@H]5C(C)(C)[C@H](O)CC[C@@]5([C@@H](OC)O4)[C@@H]2[C@@H](O)C[C@@H]1[C@H]3O [ISOLUSHININ F],> 10,> 10,> 10,> 10
> 10,CO[C@@H]1OC[C@]2(C)CCC[C@]3(COC(=O)[C@@]45C[C@@H](CC[C@H]43)[C@H](C)C5=O)[C@H]12 [LUDONGNIN G],> 10,> 10,> 10,> 10
> 10,C=C1[C@@H]2CC[C@H]3[C@]45CCC[C@@](C)(COC(C)=O)[C@H]4[C@H](O)[C@](O)(OC5)[C@]3(C2)[C@@H]1O [ISOLUSHININ B],> 10,> 10,> 10,> 10
6.6,C=C1C(=O)[C@@]23[C@H](O)C[C@@H]4[C@@](C)(CO)CCC[C@@]4(COC(C)=O)[C@@H]2CC[C@@H]1[C@H]3O [ISOLUSHININ H],2.5,> 10,6.1,> 10
> 10,C=C1C(=O)[C@]23C[C@H]1C[C@@H](O)[C@H]2[C@@]1(CCC[C@@]2(C)COC(=O)[C@H]21)COC3=O [LUDONGNIN A],3.1,> 10,> 10,> 10
8.6,C=C1C(=O)[C@@]23[C@@H]4C[C@@H]5C(C)(C)CCC[C@@]5([C@@H](O)O4)[C@@H]2[C@@H](O)C[C@@H]1[C@H]3O,1.2,6.2,4.4,5.9
5.7,C=C1C(=O)[C@@]23[C@H](O)C[C@@H]4C(C)(C)CCC[C@@]4(COC(C)=O)[C@@H]2[C@@H](O)C[C@@H]1[C@H]3O [FLEXICANLIN A],0.64,9.9,> 10,9.8
> 10,C=C1[C@@H](O)[C@]23[C@H](O)[C@H]1CC[C@H]2[C@@]12CO[C@@]3(O)[C@@H](O)[C@@H]1C(C)(C)CC[C@@H]2O [ENMENOL],6.7,> 10,> 10,> 10
> 10,C=C1C(=O)[C@@]23[C@H](O)C[C@@H]4C(C)(C)CCC[C@@]4(CO)[C@@H]2[C@@H](O)C[C@@H]1[C@H]3O [KAMEBAKAURININ],1.8,> 10,> 10,> 10
5.2,C=C1C(=O)[C@@]23[C@@H]4C[C@@H]5C(C)(C)CCC[C@@]5([C@@H](OCC)O4)[C@@H]2[C@@H](O)C[C@@H]1[C@H]3O,0.64,3.5,2.4,4.2
> 10,C=C1C(=O)[C@@]23[C@H](O)C[C@@H]4C(C)(C)CCC[C@@]4(COC(C)=O)[C@@H]2[C@@H](O)[C@H](O)[C@@H]1[C@H]3O [ISOLUSHININ G],> 10,> 10,> 10,> 10
> 10,C=C1[C@@H]2C[C@@H](O)[C@@H]3[C@](C2)(C(=O)O[C@H]2CC[C@@]4(C)CO[C@H]5OC[C@]23[C@H]54)[C@@H]1O [SCULPONEATIN B],> 10,> 10,> 10,> 10
> 10,C=C1C(=O)[C@]23[C@H](O)[C@H]1CC[C@H]2[C@@]12CO[C@]3(O)[C@@H](O)[C@@H]1C(C)(C)CC[C@@H]2O [ORIDONIN],3.9,> 10,> 10,> 10
9.8,C=C1C(=O)[C@@]23[C@@H]4C[C@@H]5C(C)(C)CCC[C@@]5([C@@H](OC)O4)[C@@H]2[C@@H](O)C[C@@H]1[C@H]3O,0.95,4.4,3.3,5.6
7,C=C1C(=O)[C@@]23[C@@H]4C[C@@H]5C(C)(C)CCC[C@@]5([C@@H](OC)O4)[C@@H]2[C@@H](OC(C)=O)C[C@@H]1[C@H]3O [ISOLUSHININ D],1.1,4.7,6.4,6.4
> 10,C=C1C(=O)[C@@]23CC[C@@H]4C(C)(C)CC[C@H](O)[C@@]4(C)[C@@H]2[C@@H](O)C[C@@H]1[C@H]3O [PHYLLOSTACHYSIN H],6.4,> 10,> 10,> 10
> 10,C=C1[C@@H]2CC[C@H]3[C@]45CC[C@@H]6OC4O[C@@H](C[C@@H]5C6(C)C)[C@]3(C2)[C@@H]1O [ISOLUSHININ A],> 10,> 10,> 10,> 10
< 0.008,CC(=O)O[C@H]1C(=O)[C@@]2(C)[C@H]([C@H](OC(=O)c3ccccc3)[C@]3(O)C[C@H](OC(=O)[C@H](O)[C@@H](NC(=O)c4ccccc4)c4ccccc4)C(C)=C1C3(C)C)[C@]1(OC(C)=O)CO[C@@H]1C[C@@H]2O [PACLITAXEL],< 0.008,< 0.008,0.11,1.4
